Laboratory results reported in ChEMBL document CHEMBL1914430, “Synthesis of some new 1,3,5-trisubstituted pyrazolines bearing benzene sulfonamide as anticancer and anti-inflammatory agents” (Bioorg Med Chem Lett, 2011).

Experiments:
Type in all cases: functional
PC-3 = assay: Anticancer activity against human PC3 cells after 48 hrs; settings: PC-3, 48 h
Method in brief: (§1)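 NCI 60-line panel protocol with a 48 h incubation. Per line: GI50 = concentration giving 50% decrease in net cell growth; TGI = total growth inhibition; LC50 = net 50% loss of initial cells. When the level was not reached or was exceeded, the value is given as greater or less than the highest or lowest concentration tested.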

786-0 = assay: Anticancer activity against human 786-0 cells after 48 hrs; settings: 786-0, 48 h
Method in brief: (§2)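 NCI Drug Evaluation Branch 60-cell-line screen across leukemia, melanoma, lung, colon, CNS, ovarian, renal, prostate and breast panels. The incubation period is 48 h. Parameters are derived from dose–response data: GI50 is the concentration giving 50% decrease in net growth, TGI is total growth inhibition, and LC50 is net 50% loss of initial cells. Values beyond the tested range are reported as greater or less than the maximum or minimum concentration.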

MDA-MB-231 = assay: Anticancer activity against human MDA-MB-231 cells after 48 hrs; settings: MDA-MB-231, 48 h; method in brief: as §2
U-251 = assay: Anticancer activity against human U251 cells after 48 hrs; settings: U-251, 48 h
Method in brief: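 NCI ~60 human tumour cell line panel with a 48 h incubation. GI50 is the concentration giving a 50% fall in net growth, TGI gives total growth inhibition, and LC50 gives a net 50% loss of initial cells. An effect not reached or exceeded is reported as greater or less than the highest or lowest concentration tested.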

HOP-92 = assay: Anticancer activity against human HOP92 cells after 48 hrs; settings: HOP-92, 48 h; method in brief: as §2
SF-268 = assay: Anticancer activity against human SF268 cells after 48 hrs; settings: SF-268, 48 h; method in brief: as §1
NCI-H460 = assay: Anticancer activity against human NCI-H460 cells after 48 hrs; settings: NCI-H460, 48 h; method in brief: as §1
NCI-H226 = assay: Anticancer activity against human NCI-H226 cells after 48 hrs; settings: NCI-H226, 48 h; method in brief: as §1
OVCAR-8 = assay: Anticancer activity against human OVCAR8 cells after 48 hrs; settings: OVCAR-8, 48 h; method in brief: as §1
MOLT-4 = assay: Anticancer activity against human MOLT4 cells after 48 hrs; settings: MOLT-4, 48 h; method in brief: as §1
OVCAR-5 = assay: Anticancer activity against human OVCAR5 cells after 48 hrs; settings: OVCAR-5, 48 h; method in brief: as §1
SNB-75 = assay: Anticancer activity against human SNB75 cells after 48 hrs; settings: SNB-75, 48 h; method in brief: as §1
CCRF-CEM = assay: Anticancer activity against human CCRF-CEM cells after 48 hrs; method in brief: as §2
HT-29 = assay: Anticancer activity against human HT-29 cells after 48 hrs; settings: HT-29, 48 h; method in brief: as §2
SK-MEL-5 = assay: Anticancer activity against human SK-MEL-5 cells after 48 hrs; settings: SK-MEL-5, 48 h; method in brief: as §1
SW-620 = assay: Anticancer activity against human SW620 cells after 48 hrs; settings: SW-620, 48 h; method in brief: as §1
MDA-MB-435 = assay: Anticancer activity against human MDA-MB-435 cells after 48 hrs; settings: MDA-MB-435, 48 h; method in brief: as §2
DU-145 = assay: Anticancer activity against human DU145 cells after 48 hrs; settings: DU-145, 48 h; method in brief: as §2
OVCAR-4 = assay: Anticancer activity against human OVCAR4 cells after 48 hrs; settings: OVCAR-4, 48 h; method in brief: as §1
NCI/ADR-RES = assay: Anticancer activity against human NCI/ADR-RES cells after 48 hrs; method in brief: as §1
ACHN = assay: Anticancer activity against human ACHN cells after 48 hrs; method in brief: as §2
[1] = Anticancer activity against human Hs 578T cells after 48 hrs; method in brief: as §2
LOX IMVI = assay: Anticancer activity against human LOXIMVI cells after 48 hrs; method in brief: as §2
SR = assay: Anticancer activity against human SR cells after 48 hrs; method in brief: as §1
MDA-MB-468 = assay: Anticancer activity against human MDA-MB-468 cells after 48 hrs; settings: MDA-MB-468, 48 h; method in brief: as §2
HL-60(TB) = assay: Anticancer activity against human HL-60(TB) cells after 48 hrs; settings: HL-60, 48 h
Method in brief: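 NCI 60-cell-line panel protocol: cells exposed to compound for 48 h. Initial one-dose screen at 10⁻⁵ M. GI50 = concentration giving 50% decrease in net cell growth. TGI = concentration giving total growth inhibition. LC50 = concentration giving net 50% loss of initial cells at the end of incubation. A value not reached or exceeded is reported as greater or less than the highest or lowest concentration tested.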

HCC 2998 = assay: Anticancer activity against human HCC2998 cells after 48 hrs; settings: HCC 2998, 48 h; method in brief: as §2
RPMI-8226 = assay: Anticancer activity against human RPMI8226 cells after 48 hrs; settings: RPMI-8226, 48 h; method in brief: as §1
IGROV-1 = assay: Anticancer activity against human IGROV1 cells after 48 hrs; settings: IGROV-1, 48 h; method in brief: as §2
[2] = read-out: LC50 (the source's name)

## COc1ccc(C2CC(c3cc(Cl)c(C)cc3O)=NN2c2ccc(S(N)(=O)=O)cc2)cc1OC (centres undefined)
PC-3
  GI50: 2.61 µM
  TGI: 13.7 µM
PC-3; [2]
  CC50: > 100 µM
786-0
  GI50: 2.37 µM
  TGI: 5.04 µM
786-0; [2]
  CC50: > 100 µM
MDA-MB-231
  GI50: 3.81 µM
  TGI: 12.5 µM
MDA-MB-231; [2]
  CC50: 40.4 µM
U-251
  GI50: 3.71 µM
  TGI: 14 µM
U-251; [2]
  CC50: 48.2 µM
HOP-92
  GI50: 1.81 µM
  TGI: 7.42 µM
HOP-92; [2]
  CC50: > 100 µM
SF-268
  GI50: 4.74 µM
  LC50 (concentration killing 50% of initial cells): > 100 µM
NCI-H460
  GI50: 2.5 µM
  LC50 (50% lethal concentration): 22 µM
  TGI: 5.85 µM
NCI-H226
  GI50: 5.62 µM
  TGI: 23.1 µM
NCI-H226; [2]
  CC50: 86.4 µM
OVCAR-8
  GI50: 3.39 µM
  TGI: 17.9 µM
OVCAR-8; [2]
  CC50: > 100 µM
MOLT-4
  GI50: 5.29 µM
  LC50: > 100 µM
  TGI: > 100 µM
OVCAR-5
  GI50: 2.25 µM
  LC50: 27.8 µM
  TGI: 6.36 µM
SNB-75
  GI50: 2.7 µM
  TGI: 97.2 µM
SNB-75; [2]
  CC50: > 100 µM
CCRF-CEM
  GI50: 5.35 µM
  LC50 (concentration causing net 50% loss of initial cells): > 100 µM
  TGI: > 100 µM
HT-29
  GI50: 2.24 µM
  TGI: 6.48 µM
HT-29; [2]
  CC50: 36.9 µM
SK-MEL-5
  GI50: 4.28 µM
  LC50: 39.7 µM
  TGI: 15.2 µM
SW-620
  GI50: 4.08 µM
  TGI: 26.6 µM
SW-620; [2]
  CC50: > 100 µM
MDA-MB-435
  GI50: 3.97 µM
  TGI: 24 µM
MDA-MB-435; [2]
  CC50: > 100 µM
DU-145
  GI50: 4.49 µM
  LC50 (concentration causing net 50% loss of initial cells): > 100 µM
  TGI: 21.7 µM
OVCAR-4
  GI50: 4.18 µM
  LC50: > 100 µM
NCI/ADR-RES
  GI50: 3.39 µM
  TGI: 14.1 µM
NCI/ADR-RES; [2]
  CC50: > 100 µM
ACHN
  GI50: 3.15 µM
  TGI: 12.2 µM
ACHN; [2]
  CC50: > 100 µM
[1]
  GI50: 3.29 µM
  TGI: 34.3 µM
[1]; [2]
  CC50: > 100 µM
LOX IMVI
  GI50: 3.35 µM
  TGI: 11 µM
LOX IMVI; [2]
  CC50: 37.4 µM
SR
  GI50: 2.82 µM
  LC50 (concentration killing 50% of initial cells): > 100 µM
MDA-MB-468
  GI50: 2.58 µM
  TGI: 9.51 µM
MDA-MB-468; [2]
  CC50: > 100 µM
HL-60(TB)
  GI50: 3.42 µM
  LC50: > 100 µM
  TGI: 100 µM
HCC 2998
  GI50: 2.72 µM
  LC50 (net 50% loss of initial cells): 27.4 µM
  TGI: 7.25 µM
RPMI-8226
  GI50: 4.1 µM
  LC50 (concentration for net 50% loss of initial cells): > 100 µM
  TGI: 100 µM
IGROV-1
  GI50: 2.34 µM
  LC50 (net 50% loss of initial cells): 28.8 µM
  TGI: 5.46 µM
